These results are taken from PubChem BioAssay.

The source made the active and inactive calls.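 How the source made its calls, unless noted: active means visually confirmed hit in the image check and inhibition above 20%; inconclusive means visually confirmed hit but inhibition not above 20%; inactive means no visual hit in the image check.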

Assay [1] can be described thus: inhibitors of TNFa-induced NFkB p65 translocation, primary screen, imaging, HUVEC, MLSMR starter and 10KST1 sets (AID 438;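 active means inhibition above 20% together with a positive visual image hit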;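 further: compound added about 3h40 before a 20 min TNFalpha stimulation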;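 on inhibition: signal is the nuclear over cytoplasmic p65 intensity ratio per well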). As to conditions: HUVEC TNFa-induced p65 nuclear translocation; cell count: measured here: nuclei count (cytotoxicity indicator), at 2.08 µM; inhibition: at 2 µM, stronger effect = higher value, 0% TNFa-plus-vehicle, 100% no-TNFa wells.
Assay [2] in a line: inhibitors of E-selectin induction by TNFa, primary screen, imaging, HUVEC, immunofluorescence, MLSMR starter and 10KST1 sets (AID 487).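 On inhibition: signal is fraction of cell area covered by stained E-selectin grains.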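 On nuclei count: 100% = median nuclei count of all wells on the same plate.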 As to conditions: HUVEC TNFalpha-induced E-selectin immunofluorescence imaging, at 2 µM; inhibition: stronger effect = higher value; nuclei count: measured here: cell number, toxicity.
The nature of assay [3]: DUSP6 inhibitors restoring Erk phosphorylation by chemical complementation, primary imaging in DUSP6-transfected HeLa (AID 609;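 active means compounds giving at least 50% inhibition in the cell-based MKP-3 phosphatase rescue imaging test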;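 on inhibition: phospho-Erk level distribution per well compared with pooled transfected vehicle control wells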). Particulars: HeLa MKP-3 transfected, phospho-Erk imaging KS statistic, at 10 µM, cells stimulated with TPA for 15 min.
Assay [4] deals with Dual specificity protein phosphatase 6 (Homo sapiens) (UniProt Q16828). The assay is described as above. As to conditions: HeLa MKP-3 transfected, phospho-Erk imaging KS statistic; at 10 µM; stronger effect = higher value; cells stimulated with TPA for 15 min.
In assay [5] the target is Voltage-gated potassium channel subunit beta-2 (Rattus norvegicus) (UniProt P62483). The experiment in a line: KvBeta enzyme negative modulators, primary screen, biochemical, NADPH fluorescence (AID 622;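 active means fluorescence slope higher than the sample average by over 3 SD, cut at about -0.22 in these data, passing the limit was not always enough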;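 further: slope of raw intensity against log time taken from 70 to 1610 s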). Particulars: recombinant KvBeta, 4-cyanobenzaldehyde reduction, at 10 µM, stronger effect = higher value.
Assay [6] shares this target. The assay is described as follows: KvBeta positive modulators, primary screen, biochemical, NADPH fluorescence (AID 623;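 active means NADPH fluorescence slope more negative than the mean of all samples by about 3 SD, 99.7% confidence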;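 further: fluorescence intensity change per second fitted from 20 to 320 s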). Particulars: Recombinant KvBeta, NADPH fluorescence decrease slope, 10 min; at 10 µM; stronger effect = lower value.
For assay [7], the target named is Muscarinic acetylcholine receptor M4 (Homo sapiens) (UniProt P08173). The experiment in a line: compounds altering M4/GIRK thallium flux, either direction, primary screen, M4 allosteric agonist project, cell-based, HEK293 M4/GIRK, BTC-AM (AID 625;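 active means fluorescence slope after compound addition differing from the mean of all tested samples at 99.7% confidence, mostly higher but some lower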;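 further: thallium influx through GIRK channels coupled to M4 in HEK293 cells with BTC-AM dye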). Particulars: at 10 µM, actives lie on both sides. In a few lines: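 System: HEK293 cells with M4 receptor and GIRK channels | Incubation: Cells overnight at 37 °C, BTC-AM loading 1 h, reads 2 min total | Technique: Kinetic BTC-AM fluorescence sampled at 1 Hz, 10 s pre-addition baseline | Measure: Post-addition slope, 15–24 s, of baseline-normalized fluorescence | Control set: Carbachol positive, DMSO negative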

A short description of assay [8]: inhibitors of larval lipid processing in zebrafish, primary screen, whole organism, PED6 fluorescence, gall bladder and intestine (AID 686;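 active means a full or partial loss of lipid-probe fluorescence in the fish gall bladder, intestine or both, judged by eye; inactive means no fluorescence loss, or compound toxic to the fish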;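 further: larvae 5 to 7 days old with five fish per well; signal comes from phospholipase A2 cleavage of quenched PED6 carried via bile; overnight exposure to compound and PED6 before scoring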). Particulars: Zebrafish larvae PED6 lipid processing, fluorescence scoring; screened at 20 µM (by protocol). In outline:
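Test system – live zebrafish larvae aged 5-7 days, whole organism · Buffer or medium – E3 fish medium · Reagent – quenched phospholipase substrate PED6, 100 nM final, ingested by larvae · Doses – 20 µM single dose · Incubation – overnight compound and PED6 incubation · Technique – visual fluorescence microscopy scoring of gall bladder, gut · Read-out basis – visual per-well fluorescence inhibition score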

Assay [9] is described as follows: inhibitors of Chlamydomonas gravitaxis, primary screen, whole organism, Chlamydomonas reinhardtii, WT vs cilia-less mutant, absorbance, 96-well (AID 463189;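 active means inhibition at or above 50% relative to wild type and mutant plate controls; inactive means inhibition below 50%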;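 further: 0% = wild type cc124 cells in DMSO and 100% = ciliumless bld1 mutant cells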). As to conditions: OD600 absorbance, 2 days, at 10 µM, stronger effect = higher value.
Where [10] appears, read: measured here: cell density z-score.
Where [11] appears, read: measured here: nuclear c-Myc green intensity z-score.
[12] abbreviates: measured here: nuclear pErk red intensity z-score, stronger effect = higher value.

Chain of Dual specificity protein phosphatase 6 (Homo sapiens) (Q16828 whole entry, looked up): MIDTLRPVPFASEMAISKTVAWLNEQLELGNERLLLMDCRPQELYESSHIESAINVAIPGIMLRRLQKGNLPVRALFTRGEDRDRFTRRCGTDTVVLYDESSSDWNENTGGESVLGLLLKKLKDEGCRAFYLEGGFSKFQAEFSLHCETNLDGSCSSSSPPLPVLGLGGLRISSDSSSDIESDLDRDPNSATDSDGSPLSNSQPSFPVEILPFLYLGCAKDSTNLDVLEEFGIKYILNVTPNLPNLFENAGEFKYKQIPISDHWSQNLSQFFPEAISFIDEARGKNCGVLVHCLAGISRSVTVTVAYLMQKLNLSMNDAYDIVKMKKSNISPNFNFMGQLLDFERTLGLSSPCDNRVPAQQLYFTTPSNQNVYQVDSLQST
Chain of Voltage-gated potassium channel subunit beta-2 (Rattus norvegicus) (P62483 whole entry, looked up): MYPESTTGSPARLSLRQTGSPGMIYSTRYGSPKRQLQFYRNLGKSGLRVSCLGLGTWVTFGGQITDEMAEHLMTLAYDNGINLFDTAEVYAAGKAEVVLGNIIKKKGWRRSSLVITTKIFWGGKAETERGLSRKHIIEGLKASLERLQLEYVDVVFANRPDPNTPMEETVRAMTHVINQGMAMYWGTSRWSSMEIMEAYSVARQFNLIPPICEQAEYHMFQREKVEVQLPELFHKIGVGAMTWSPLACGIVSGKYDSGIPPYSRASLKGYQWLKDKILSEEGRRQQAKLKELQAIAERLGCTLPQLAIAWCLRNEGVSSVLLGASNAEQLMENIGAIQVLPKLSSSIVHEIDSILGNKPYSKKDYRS
Chain of Muscarinic acetylcholine receptor M4 (Homo sapiens) (P08173 whole entry, looked up): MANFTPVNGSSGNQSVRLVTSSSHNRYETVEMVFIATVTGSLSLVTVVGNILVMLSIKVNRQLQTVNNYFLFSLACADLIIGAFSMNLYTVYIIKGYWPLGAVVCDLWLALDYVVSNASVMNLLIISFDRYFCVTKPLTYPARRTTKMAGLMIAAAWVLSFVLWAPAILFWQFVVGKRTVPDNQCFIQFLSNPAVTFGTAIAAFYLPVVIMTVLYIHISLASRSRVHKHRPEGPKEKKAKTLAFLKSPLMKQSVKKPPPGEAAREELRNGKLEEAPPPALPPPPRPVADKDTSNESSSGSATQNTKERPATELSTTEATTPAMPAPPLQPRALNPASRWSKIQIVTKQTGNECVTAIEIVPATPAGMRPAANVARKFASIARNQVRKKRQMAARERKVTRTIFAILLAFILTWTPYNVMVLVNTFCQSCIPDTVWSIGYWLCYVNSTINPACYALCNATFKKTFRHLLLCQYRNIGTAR

As a reminder, the inhibition is the change of the read-out against control, counted positive when it falls. In the case of `Cc1cc(=O)oc(C)c1C(=O)NCC(C)C`, in assay [1], the cell count turned out to be 455. Besides, the inhibition in [1] is -2.1% (inactive); in [2] it was -11.5% (inactive); in [4], 23.8% (inactive); in [9] it was -17.5% (inactive). The compound further had a nuclei count in assay [2] of 98.2%. Further, the z-score in assay [3] (setting [10]) is -0.875; in assay [3] (setting [11]), 2.27; in [3] (setting [12]), -0.541. In addition, the fluorescence slope in assay [5] was -0.432 (inactive); in assay [7] it was 0.00519 (inactive). The NADPH fluorescence slope in assay [6] is -5.9e-06 (inactive). Also, in assay [8], the result was inactive.

With `CCOC(=O)CC(=O)CSc1nnc2sc3ccccc3n12`, the cell count in assay [1] was determined as 493. Besides, the inhibition was -14.5% (inactive) in assay [1], 27.3% (inactive) in assay [2], 3.97% (inactive) in [4] and 6.97% (inactive) in assay [9]. This compound also displayed a nuclei count in assay [2] of 174%. Besides, the z-score in [3] (setting [10]) was 0.311; in [3] (setting [11]), 0.752; in [3] (setting [12]), -0.0836. For the same compound, the fluorescence slope in assay [5] is -0.427 (inactive); in [7], 0.0062 (inactive). The NADPH fluorescence slope in assay [6] was -3e-05 (inactive). In addition, in assay [8], the compound was called inactive.

For `COc1ccc(/C(O)=C2\C(=O)C(=O)N(c3cc(C)on3)C2c2ccccc2OC)cc1C` (centres undefined), in [1], the cell count was determined as 556. Further, the inhibition in [1] was -11.7% (inactive); in [2] it was 9.9% (inactive); in [4], -8.27% (inactive); in [9], -0.426% (inactive). In [2], this compound gave a nuclei count of 118%. Further, the z-score was -1.41 in assay [3] (setting [10]), -1.49 in assay [3] (setting [11]) and -1.43 in assay [3] (setting [12]). The fluorescence slope in assay [5] is -0.473 (inactive); in [7], 0.00597 (inactive). The NADPH fluorescence slope in assay [6] was -2.1e-05 (inactive). In addition, the compound was classed as inactive in assay [8].

In the case of `O=C(CN1CCc2[nH]c3ccccc3c2C1)N1CCCCC1`, the cell count in [1] came to 538. Besides, the inhibition in assay [1] is 3.2% (inactive); in [2], -91.5% (inactive); in assay [4] it was 3.42% (inactive); in assay [9], -5.72% (inactive). The same compound registered a nuclei count in assay [2] of 124%. In addition, the z-score in assay [3] (setting [10]) is -1.09; in [3] (setting [11]), -0.293; in [3] (setting [12]), -0.987. Also, the fluorescence slope in [5] was -0.446 (inactive); in assay [7], 0.00512 (inactive). Besides, in [6], the NADPH fluorescence slope was -8.6e-05 (inactive). Further, the call in [8] was inactive.

For the compound `O=C(NCCCN1CCOCC1)C1(c2ccccc2)CCOCC1`, the cell count in assay [1] was determined as 610. Further, the inhibition is -2% (inactive) in assay [1], 14.3% (inactive) in [2], -3.95% (inactive) in [4] and 19.5% (inactive) in assay [9]. Also, the nuclei count in assay [2] was 91.3%. The z-score in assay [3] (setting [10]) was -0.279; in assay [3] (setting [11]) it was 1.09; in assay [3] (setting [12]), -0.449. The fluorescence slope in assay [5] was -0.501 (inactive); in assay [7] it was 0.0058 (inactive). In addition, in [6], the NADPH fluorescence slope is -2.1e-05 (inactive). In addition, in assay [8], the call was inactive.

For the compound `CCN(CC)CCN1C(=O)C(=O)/C(=C(/O)c2c(C)[nH]c(C(=O)OC)c2C)C1c1cccc(OC)c1` (centres undefined), the cell count in assay [1] was found to be 699. For the same compound, the inhibition in assay [1] is -1% (inactive); in assay [2], -150% (inactive); in assay [4], 13.2% (inactive); in assay [9] it was 16.5% (inactive). The same compound had a nuclei count in assay [2] of 188%. The z-score is -0.637 in assay [3] (setting [10]), -0.455 in assay [3] (setting [11]) and -0.673 in assay [3] (setting [12]). The fluorescence slope in assay [5] is -0.445 (inactive); in assay [7], 0.0061 (inactive). Also, in assay [6], the NADPH fluorescence slope was -7.9e-05 (inactive). Further, the compound was classed as inactive in [8].

Consider `COC(=O)c1ccc(C2/C(=C(\O)c3ccc4c(c3)OCCO4)C(=O)C(=O)N2CCCN(C)C)cc1` (centres undefined), for which the cell count in [1] worked out at 366. Further, the inhibition in assay [1] was -2.2% (inactive); in assay [2], 1.3% (inactive); in assay [4], 9.82% (inactive); in assay [9], 25% (inactive). In assay [2], this compound came in with a nuclei count of 91.5%. Besides, the z-score in [3] (setting [10]) is -1.2; in assay [3] (setting [11]), -0.278; in assay [3] (setting [12]), 0.407. The fluorescence slope was -0.442 (inactive) in [5] and 0.00519 (inactive) in [7]. Further, the NADPH fluorescence slope in assay [6] is -0.000114 (inactive). Besides, the compound was called inactive in [8].

Turning to `CC1(C)Cc2c(c(N3CCCCC3)[nH]c(=S)c2C#N)CS1`, in [1], the cell count was determined as 574. For the same compound, the inhibition was -7.8% (inactive) in [1], -103% (inactive) in assay [2], -10.6% (inactive) in [4] and 12.9% (inactive) in assay [9]. The same compound displayed a nuclei count in [2] of 151%. Besides, the z-score in assay [3] (setting [10]) was -0.509; in [3] (setting [11]), -1.94; in [3] (setting [12]), 0.0392. For the same compound, the results for the fluorescence slope in assay [5] and in [7] were -0.479 (inactive) and 0.00629 (inactive), respectively. Moreover, the NADPH fluorescence slope in assay [6] is -0.000148 (inactive). In addition, in [8], the outcome was inactive.

Regarding `CCCCSc1nnc(-c2ccc(NC(C)=O)cc2)n1C`, the cell count in assay [1] worked out at 622. The inhibition in assay [1] is -5.3% (inactive); in assay [2] it was 21.1% (inactive); in assay [4], -13.3% (inactive); in [9], -9.33% (inactive). For the same compound, in assay [2], the nuclei count amounted to 166%. Besides, the z-score in [3] (setting [10]) was -0.239; in assay [3] (setting [11]), 0.0535; in assay [3] (setting [12]), 0.233. For the same compound, the figures for the fluorescence slope in assay [5] and in [7] were -0.461 (inactive) and 0.00598 (inactive), respectively. Moreover, the NADPH fluorescence slope in assay [6] was -3e-05 (inactive). Further, the compound was called inactive in [8].

Regarding `Cc1cc(CCC(=O)O)c(C)cc1CCC(=O)O`, the cell count in [1] worked out at 593. The inhibition in assay [1] was 0.2% (inactive); in assay [2] it was -64.2% (inactive); in assay [4], 5.35% (inactive); in [9] it was 1.89% (inactive). The nuclei count in assay [2] came out at 149%. The z-score is 0.485 in assay [3] (setting [10]), 1.16 in [3] (setting [11]) and -0.56 in assay [3] (setting [12]). For the same compound, the fluorescence slope is -0.452 (inactive) in assay [5] and 0.00588 (inactive) in [7]. In addition, the NADPH fluorescence slope in assay [6] is -0.000105 (inactive). In addition, the compound was called inactive in assay [8].

For the compound `N/C(=N\S(=O)(=O)c1ccc(Cl)s1)c1ccccc1`, the cell count in [1] was determined as 671. In addition, the inhibition was -8.3% (inactive) in assay [1], -77.1% (inactive) in assay [2], 7.83% (inactive) in assay [4] and 19.3% (inactive) in assay [9]. In [2], the nuclei count worked out at 150%. Besides, the z-score in [3] (setting [10]) was 1.62; in [3] (setting [11]) it was -1.89; in assay [3] (setting [12]), -1.41. For the same compound, the results for the fluorescence slope in [5] and in [7] were -0.473 (inactive) and 0.00465 (inactive), respectively. In [6], the NADPH fluorescence slope is -4.6e-05 (inactive). Besides, the outcome in [8] was inactive.

On to `c1ccc2c(c1)CCOC2CNCCCN1CCCCC1` (centres undefined), for which, in assay [1], the cell count is 701. Moreover, the inhibition in assay [1] is -5.5% (inactive); in assay [2] it was -141% (inactive); in [4], 1.98% (inactive); in assay [9] it was -4.57% (inactive). For the same compound, the nuclei count in assay [2] was 172%. Besides, the z-score in assay [3] (setting [10]) was -0.992; in assay [3] (setting [11]), 1.14; in assay [3] (setting [12]), -0.201. The values for the fluorescence slope in assay [5] and in [7] were -0.473 (inactive) and 0.00496 (inactive), respectively. The NADPH fluorescence slope in assay [6] was -6.5e-05 (inactive). For the same compound, in assay [8], the outcome was inactive.

As to `CN(CCOC(=O)c1ccc2c(c1)OCCO2)Cc1ccccc1`, the cell count in assay [1] came out at 661. For the same compound, the inhibition in assay [1] is -16.5% (inactive); in assay [2], -9.5% (inactive); in assay [4], 5.35% (inactive); in assay [9], 69.7% (active). This compound also returned a nuclei count in assay [2] of 184%. In addition, the z-score in assay [3] (setting [10]) was 0.691; in [3] (setting [11]), -0.671; in assay [3] (setting [12]), 1.4. Moreover, the fluorescence slope was -0.472 (inactive) in [5] and 0.00763 (inactive) in assay [7]. Also, the NADPH fluorescence slope in assay [6] is -0.000111 (inactive). Also, the result in assay [8] was inactive.
